Experiments:
A-375 = test: Antiproliferative activity against human A375 cells after 48 hrs by SRB assay; type: functional, cell-based; details: A-375, 48 h
Summary of the method: (§1)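 Cells seeded in round-bottom 96-well plates and exposed to a wide range of concentrations for 48 h. Fixed with 10% trichloroacetic acid, washed five times with water, air-dried overnight, then stained with sulforhodamine B. Total protein read at 560 nm. IC50 is the concentration inhibiting growth by 50% relative to DMSO-treated controls, obtained by nonlinear regression.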

[1] = Antiproliferative activity against mouse B16-F1 cells after 48 hrs by SRB assay; type: functional, cell-based; details: B16-F1, 48 h; summary of the method: as §1
[2] = Antiproliferative activity against fibroblast cells after 48 hrs by SRB assay; type: cell-based; summary of the method: as §1

Row | IC50 (A-375) | SMILES | IC50 [1] | IC50 [2]
1 | 13.1 µM | CCCCCCCCCCCCCCCCNC(=O)[C@@H]1CSC(C(C)c2ccccc2)N1 (stereo partly specified) | 12.2 µM | 55.7 µM
2 | 10.5 µM | CCCCCCCCCCCCCCCCNC(=O)[C@@H]1CNC(c2ccccc2)=N1 | 5.7 µM | 59.6 µM
3 | 16.5 µM | CCCCCCCCCCCCCCCCNC(=O)c1c[nH]c(-c2ccccc2)n1 | 39.7 µM | 27.9 µM
4 | 54.3 µM | CCCCCCCCCCCCCCCCCCNC(=O)[C@@H]1CNC(c2ccccc2)=N1 | 50.5 µM | 111 µM
5 | 8.1 µM | CCCCCCCCCCCCCCCCNC(=O)[C@@H]1CSC(Cc2ccccc2)N1 (stereo partly specified) | 6.5 µM | 15.3 µM
6 | 16.1 µM | CCCCCCCCC/C=C/CCCCCCCNC(=O)c1c[nH]c(-c2ccccc2)n1 | 31.6 µM | 23.9 µM
7 | 21.2 µM | CCCCCCCCC/C=C/CCCCCCCNC(=O)[C@@H]1CSC(C(C)c2ccccc2)N1 (stereo partly specified) | 16.5 µM | 237 µM
8 | 10.3 µM | CCCCCCCCC/C=C/CCCCCCCNC(=O)[C@@H]1CSC(Cc2ccccc2)N1 (stereo partly specified) | 11.6 µM | 15.5 µM
9 | 8.3 µM | CCCCCCCCC/C=C/CCCCCCCNC(=O)[C@@H]1CNC(c2ccccc2)=N1 | 12 µM | 24.6 µM
10 | 191 µM | CCCCCCCCCCCCCCCCNC(=O)[C@@H]1CSC(Cc2ccc(NC(C)=O)cc2)N1 (stereo partly specified) | 171 µM | > 100 µM
11 | 13.7 µM | CCCCCCCCCCCCCCCCNC(=O)[C@H]1CC[C@@H](c2ccccc2)N1 | 11.5 µM | 46.6 µM
12 | 7.1 µM | CCCCCCCCCCCCCCNC(=O)[C@@H]1CNC(c2ccccc2)=N1 | 7.2 µM | 17.3 µM

Second part, the compound before the results:

Row | SMILES | IC50 (A-375) | IC50 [1] | IC50 [2]
13 | CCCCCCCCCCCCCCCCNC(=O)[C@@H]1CNC(c2ccc(NC(C)=O)cc2)=N1 | 4.6 µM | 2.4 µM | 14.8 µM
14 | CCCCCCCCCCCCCCCCCCNC(=O)c1c[nH]c(-c2ccccc2)n1 | 20.7 µM | > 30 µM | 47.4 µM
15 | COc1cc(C2=N[C@H](C(=O)N(C)OC)CN2)cc(OC)c1OC | > 20 µM | > 20 µM | > 20 µM
16 | CN(C)/N=N/c1[nH]cnc1C(N)=O [DACARBAZINE] | > 100 µM | > 100 µM | –
17 | CCCCCCCCCCCCCCNC(=O)c1c[nH]c(-c2ccccc2)n1 | 18.7 µM | 38.2 µM | 42.7 µM
18 | O=C(Nc1ccc2c(c1)Cc1ccccc1-2)[C@@H]1CSC(Cc2ccccc2)N1 (stereo partly specified) | 174 µM | 118 µM | > 100 µM
19 | O=C(Nc1ccc(Br)cc1)c1c[nH]c(-c2ccccc2)n1 | > 30 µM | > 30 µM | –
20 | CNC(=O)c1cc(Oc2ccc(NC(=O)Nc3ccc(Cl)c(C(F)(F)F)c3)cc2)ccn1 [SORAFENIB] | 5.4 µM | 4.9 µM | 15.1 µM
21 | CCCCCCCCCCCCCCCCNC(=O)[C@@H]1CNC(c2cc(OC)c(OC)c(OC)c2)=N1 | 4.1 µM | 3.8 µM | 13.3 µM
22 | CCCCCCCCCCNC(=O)c1c[nH]c(-c2ccccc2)n1 | > 30 µM | > 30 µM | –
23 | CCCCCCCCCCCCCCCCNC(=O)[C@@H]1CNC(Cc2cc(OC)c(OC)c(OC)c2)=N1 | 3.9 µM | 4 µM | 15.8 µM
24 | CC(=O)Nc1ccc(CC2N[C@H](C(=O)Nc3ccc4c(c3)Cc3ccccc3-4)CS2)cc1 (stereo partly specified) | 6.1 µM | 4 µM | 15.3 µM
25 | CCCCCCCCCCCCNC(=O)c1c[nH]c(-c2ccccc2)n1 | > 30 µM | 30 µM | –

From ChEMBL document CHEMBL1150379, “Synthesis and antiproliferative activity of imidazole and imidazoline analogs for melanoma” (Bioorg Med Chem Lett, 2008)
